Data set [1] in a line: Apparent half life in human liver microsomes at 3 uM. The conditions noted are these: read-out: t1/2(app). The class given is ADME, microsome.
The nature of data set [2]: Intrinsic clearance in human liver microsomes at 3 uM. The class given is ADME, microsome. As to conditions: read-out: CLH. Background: Liver microsomes are a subcellular fraction often used to study metabolism.
Data set [3] deals with T1, Bromodomain-containing protein 4 (Homo sapiens, UniProt O60885). In words: Inhibition of recombinant His6-tagged human BRD4 bromodomain 1 expressed in Escherichia coli BL21(DE3)-R3-pRARE2 cells preincubated for 30 mins followed by H4KAc4 peptide substrate addition measured after 30 mins by AlphaScreen assay. (Alpha assays give light when donor and acceptor beads are brought close together.)

The subject of a further data set is A498. Briefly: Growth inhibition of human A498 cells after 48 hrs by SRB assay. The class given is functional. The conditions noted are these: A498, 48 h. The essentials:
(§1)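 In-house assay. Cells were seeded into 96-well plates at a density for exponential growth and treated with a concentration range for 48 h. They were then fixed in 10% (w/v) TCA and stained with sulforhodamine B. The 50% growth-inhibitory concentration relative to control cells was calculated as the mean of three repeats ± standard deviation.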

Another data set relates to HT-29. Briefly: Growth inhibition of human HT-29 cells after 48 hrs by SRB assay. The data set is classed as functional. As to conditions: HT-29, 48 h. The essentials:
as §1
In general terms: Sulforhodamine B stains cellular protein and so reports cell mass.

The subject of the next data set is MCF7. Briefly: Growth inhibition of human MCF7 cells after 48 hrs by SRB assay. As to conditions: MCF7, 48 h. The data set is classed as functional. A digest of the protocol: as §1
Data set [4] concerns the target T1, Bromodomain-containing protein 4. Briefly: Binding affinity to His6-tagged human BRD4 bromodomain 1 expressed in Escherichia coli BL21(DE3)-R3-pRARE2 cells by isothermal titration calorimetric method.
For data set [5], the target named is ATPase family AAA domain-containing protein 2B (Homo sapiens) (UniProt Q9ULI0). In words: Inhibition of human partial length ATAD2B (Q955 to R1082 residues) expressed in bacterial expression system assessed as residual activity at 1 uM by BROMOscan assay relative to control.
Data set [6] has as its target Bromodomain-containing protein 2 (Homo sapiens) (UniProt P25440). Briefly: Inhibition of human partial length BRD2 bromodomain 1 (K71 to N194 residues) expressed in bacterial expression system assessed as residual activity at 1 uM by BROMOscan assay relative to control.
Data set [7] deals with Bromodomain-containing protein 3 (Homo sapiens) (UniProt Q15059). In words: Inhibition of human partial length BRD3 bromodomain 1 (P24 to E144 residues) expressed in bacterial expression system assessed as residual activity at 1 uM by BROMOscan assay relative to control.
Bromodomain-containing protein 3 (Homo sapiens), sequence (Q15059 2-726 limits assumed): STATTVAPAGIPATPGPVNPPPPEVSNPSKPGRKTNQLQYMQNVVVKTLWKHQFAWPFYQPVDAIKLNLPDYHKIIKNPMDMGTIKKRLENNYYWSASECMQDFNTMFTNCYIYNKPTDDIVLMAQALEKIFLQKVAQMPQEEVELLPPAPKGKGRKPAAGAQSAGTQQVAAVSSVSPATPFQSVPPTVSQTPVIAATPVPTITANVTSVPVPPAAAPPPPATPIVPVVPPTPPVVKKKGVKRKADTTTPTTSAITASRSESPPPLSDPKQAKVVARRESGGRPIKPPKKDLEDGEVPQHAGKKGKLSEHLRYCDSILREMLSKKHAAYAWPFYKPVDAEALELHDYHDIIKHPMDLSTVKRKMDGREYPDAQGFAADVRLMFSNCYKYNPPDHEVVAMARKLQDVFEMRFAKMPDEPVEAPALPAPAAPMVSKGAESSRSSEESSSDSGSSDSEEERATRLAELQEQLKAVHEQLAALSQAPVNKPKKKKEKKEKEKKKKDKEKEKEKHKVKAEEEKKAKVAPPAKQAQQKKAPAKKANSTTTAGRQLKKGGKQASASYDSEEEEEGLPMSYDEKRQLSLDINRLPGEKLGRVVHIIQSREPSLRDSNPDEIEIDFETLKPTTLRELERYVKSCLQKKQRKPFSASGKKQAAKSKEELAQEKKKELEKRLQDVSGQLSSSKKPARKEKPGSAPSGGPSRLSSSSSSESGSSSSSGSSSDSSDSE
Data set [8] concerns the target T1, Bromodomain-containing protein 4. Briefly: Inhibition of human partial length BRD4 bromodomain 1 (N44 to E168 residues) expressed in bacterial expression system assessed as residual activity at 1 uM by BROMOscan assay relative to control.
For data set [9] the target is unchanged. Briefly: Inhibition of human partial length BRD4 bromodomain 2 (K333 to E460 residues) expressed in bacterial expression system assessed as residual activity at 1 uM by BROMOscan assay relative to control.
Data set [10] deals with Bromodomain-containing protein 9 (Homo sapiens) (UniProt Q9H8M2). In words: Inhibition of human partial length BRD9 (R130 to V259 residues) expressed in bacterial expression system assessed as residual activity at 1 uM by BROMOscan assay relative to control.
Bromodomain-containing protein 9 (Homo sapiens), sequence (Q9H8M2 whole entry, the tested form may be a part): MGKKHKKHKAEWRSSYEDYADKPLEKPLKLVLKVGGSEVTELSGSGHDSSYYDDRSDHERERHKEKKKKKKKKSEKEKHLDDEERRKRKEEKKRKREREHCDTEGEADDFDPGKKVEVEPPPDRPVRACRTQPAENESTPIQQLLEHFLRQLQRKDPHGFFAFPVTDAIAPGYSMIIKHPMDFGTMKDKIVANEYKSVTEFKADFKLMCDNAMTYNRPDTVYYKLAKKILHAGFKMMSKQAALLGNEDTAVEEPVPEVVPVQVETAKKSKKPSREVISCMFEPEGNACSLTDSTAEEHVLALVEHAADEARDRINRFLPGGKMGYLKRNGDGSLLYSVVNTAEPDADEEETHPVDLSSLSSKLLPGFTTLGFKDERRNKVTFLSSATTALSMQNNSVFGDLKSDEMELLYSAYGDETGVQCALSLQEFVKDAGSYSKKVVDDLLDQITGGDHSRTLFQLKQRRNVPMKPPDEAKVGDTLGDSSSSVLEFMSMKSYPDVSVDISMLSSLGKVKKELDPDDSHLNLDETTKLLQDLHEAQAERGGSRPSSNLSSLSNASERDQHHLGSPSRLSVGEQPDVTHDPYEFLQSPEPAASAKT
Data set [11] concerns the target Bromodomain testis-specific protein (Homo sapiens) (UniProt Q58F21). Briefly: Inhibition of human partial length BRDT bromodomain 1 (N21 to E137 residues) expressed in bacterial expression system assessed as residual activity at 1 uM by BROMOscan assay relative to control.
A further data set concerns the target Peregrin (Homo sapiens) (UniProt P55201). In words: Inhibition of human partial length BRPF1 (E627 to G740 residues) expressed in bacterial expression system assessed as residual activity at 1 uM by BROMOscan assay relative to control.
For data set [12], the target named is CREB-binding protein (Homo sapiens) (UniProt Q92793). Briefly: Inhibition of human partial length CREBBP (R1081 to G1197 residues) expressed in bacterial expression system assessed as residual activity at 1 uM by BROMOscan assay relative to control.
For data set [13], the target named is Histone acetyltransferase KAT2B (Homo sapiens) (UniProt Q92831). In words: Inhibition of human partial length PCAF (G715 to D831 residues) expressed in bacterial expression system assessed as residual activity at 1 uM by BROMOscan assay relative to control.
Histone acetyltransferase KAT2B (Homo sapiens), sequence (Q92831 whole entry, looked up, the tested form may be a part): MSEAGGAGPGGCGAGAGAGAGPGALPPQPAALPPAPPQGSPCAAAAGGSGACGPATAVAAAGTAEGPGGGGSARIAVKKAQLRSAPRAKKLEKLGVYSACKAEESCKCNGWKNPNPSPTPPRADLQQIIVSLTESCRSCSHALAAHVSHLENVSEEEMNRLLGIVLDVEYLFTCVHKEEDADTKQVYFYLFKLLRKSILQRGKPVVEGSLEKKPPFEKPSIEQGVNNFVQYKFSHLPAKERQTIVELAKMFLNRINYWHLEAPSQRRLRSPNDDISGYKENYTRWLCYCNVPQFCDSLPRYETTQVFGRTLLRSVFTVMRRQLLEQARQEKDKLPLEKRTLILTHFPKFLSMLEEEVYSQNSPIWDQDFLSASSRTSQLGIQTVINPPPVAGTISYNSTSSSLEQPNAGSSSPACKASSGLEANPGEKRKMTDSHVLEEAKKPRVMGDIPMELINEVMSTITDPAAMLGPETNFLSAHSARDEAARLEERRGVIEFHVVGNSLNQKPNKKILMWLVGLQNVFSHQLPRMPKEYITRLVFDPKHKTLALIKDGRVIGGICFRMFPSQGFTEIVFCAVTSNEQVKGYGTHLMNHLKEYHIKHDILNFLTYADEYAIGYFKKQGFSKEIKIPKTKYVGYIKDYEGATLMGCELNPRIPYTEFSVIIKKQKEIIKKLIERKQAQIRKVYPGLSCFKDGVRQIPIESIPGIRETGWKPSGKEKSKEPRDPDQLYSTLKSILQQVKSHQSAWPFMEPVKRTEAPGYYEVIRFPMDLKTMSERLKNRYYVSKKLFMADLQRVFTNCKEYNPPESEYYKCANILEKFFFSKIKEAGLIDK
Data set [14] addresses SWI/SNF-related matrix-associated actin-dependent regulator of chromatin subfamily A member 4 (Homo sapiens) (UniProt P51532). In words: Inhibition of human partial length SMARCA4 (A1448 to S1575 residues) expressed in bacterial expression system assessed as residual activity at 1 uM by BROMOscan assay relative to control.
Data set [15] concerns the target Bromodomain and WD repeat-containing protein 1 (Homo sapiens) (UniProt Q9NSI6). Briefly: Inhibition of human partial length WDR9 bromodomain 2 (A1310 to E1430 residues) expressed in bacterial expression system assessed as residual activity at 1 uM by BROMOscan assay relative to control.

The GI50 is the concentration at which growth is held to half of that of the control. Low readings indicate greater sensitivity of the cells, high ones lower sensitivity of the cells. Usually Kd stands for the concentration at which binding is half-saturated. Read a low Kd as a tighter complex.

Peregrin (Homo sapiens), sequence (P55201 whole entry, the tested form may be a part): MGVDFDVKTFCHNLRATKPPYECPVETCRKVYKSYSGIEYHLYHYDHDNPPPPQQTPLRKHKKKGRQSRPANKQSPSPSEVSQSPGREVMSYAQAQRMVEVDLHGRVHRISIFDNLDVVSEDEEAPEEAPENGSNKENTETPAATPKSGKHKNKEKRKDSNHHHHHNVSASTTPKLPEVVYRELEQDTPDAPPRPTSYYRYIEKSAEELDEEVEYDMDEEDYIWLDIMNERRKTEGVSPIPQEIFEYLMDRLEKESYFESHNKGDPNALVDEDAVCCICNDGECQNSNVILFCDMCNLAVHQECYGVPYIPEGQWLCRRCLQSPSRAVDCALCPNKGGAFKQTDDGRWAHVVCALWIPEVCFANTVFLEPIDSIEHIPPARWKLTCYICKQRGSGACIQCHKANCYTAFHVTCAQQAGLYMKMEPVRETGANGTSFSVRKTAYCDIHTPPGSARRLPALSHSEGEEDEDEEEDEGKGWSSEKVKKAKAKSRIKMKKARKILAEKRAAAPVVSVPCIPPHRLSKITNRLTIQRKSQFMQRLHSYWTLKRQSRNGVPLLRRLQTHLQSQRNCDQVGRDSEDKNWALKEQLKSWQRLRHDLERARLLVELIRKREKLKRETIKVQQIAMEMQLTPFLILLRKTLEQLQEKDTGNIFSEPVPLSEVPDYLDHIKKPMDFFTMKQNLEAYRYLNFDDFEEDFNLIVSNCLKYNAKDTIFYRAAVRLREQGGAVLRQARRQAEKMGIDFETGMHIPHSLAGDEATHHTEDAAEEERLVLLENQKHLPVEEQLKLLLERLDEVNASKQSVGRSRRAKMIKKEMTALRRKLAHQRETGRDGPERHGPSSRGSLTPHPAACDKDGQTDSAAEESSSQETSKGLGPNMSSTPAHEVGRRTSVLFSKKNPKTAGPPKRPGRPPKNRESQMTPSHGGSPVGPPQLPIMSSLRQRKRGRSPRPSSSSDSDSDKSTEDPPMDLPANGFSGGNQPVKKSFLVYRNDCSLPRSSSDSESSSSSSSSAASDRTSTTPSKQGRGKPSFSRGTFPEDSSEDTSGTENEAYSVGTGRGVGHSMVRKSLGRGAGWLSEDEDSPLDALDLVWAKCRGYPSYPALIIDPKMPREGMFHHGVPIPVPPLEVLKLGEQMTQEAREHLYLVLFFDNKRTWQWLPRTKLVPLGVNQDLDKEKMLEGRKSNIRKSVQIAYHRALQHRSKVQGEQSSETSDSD
SWI/SNF-related matrix-associated actin-dependent regulator of chromatin subfamily A member 4 (Homo sapiens), sequence (P51532 whole entry, the tested form may be a part): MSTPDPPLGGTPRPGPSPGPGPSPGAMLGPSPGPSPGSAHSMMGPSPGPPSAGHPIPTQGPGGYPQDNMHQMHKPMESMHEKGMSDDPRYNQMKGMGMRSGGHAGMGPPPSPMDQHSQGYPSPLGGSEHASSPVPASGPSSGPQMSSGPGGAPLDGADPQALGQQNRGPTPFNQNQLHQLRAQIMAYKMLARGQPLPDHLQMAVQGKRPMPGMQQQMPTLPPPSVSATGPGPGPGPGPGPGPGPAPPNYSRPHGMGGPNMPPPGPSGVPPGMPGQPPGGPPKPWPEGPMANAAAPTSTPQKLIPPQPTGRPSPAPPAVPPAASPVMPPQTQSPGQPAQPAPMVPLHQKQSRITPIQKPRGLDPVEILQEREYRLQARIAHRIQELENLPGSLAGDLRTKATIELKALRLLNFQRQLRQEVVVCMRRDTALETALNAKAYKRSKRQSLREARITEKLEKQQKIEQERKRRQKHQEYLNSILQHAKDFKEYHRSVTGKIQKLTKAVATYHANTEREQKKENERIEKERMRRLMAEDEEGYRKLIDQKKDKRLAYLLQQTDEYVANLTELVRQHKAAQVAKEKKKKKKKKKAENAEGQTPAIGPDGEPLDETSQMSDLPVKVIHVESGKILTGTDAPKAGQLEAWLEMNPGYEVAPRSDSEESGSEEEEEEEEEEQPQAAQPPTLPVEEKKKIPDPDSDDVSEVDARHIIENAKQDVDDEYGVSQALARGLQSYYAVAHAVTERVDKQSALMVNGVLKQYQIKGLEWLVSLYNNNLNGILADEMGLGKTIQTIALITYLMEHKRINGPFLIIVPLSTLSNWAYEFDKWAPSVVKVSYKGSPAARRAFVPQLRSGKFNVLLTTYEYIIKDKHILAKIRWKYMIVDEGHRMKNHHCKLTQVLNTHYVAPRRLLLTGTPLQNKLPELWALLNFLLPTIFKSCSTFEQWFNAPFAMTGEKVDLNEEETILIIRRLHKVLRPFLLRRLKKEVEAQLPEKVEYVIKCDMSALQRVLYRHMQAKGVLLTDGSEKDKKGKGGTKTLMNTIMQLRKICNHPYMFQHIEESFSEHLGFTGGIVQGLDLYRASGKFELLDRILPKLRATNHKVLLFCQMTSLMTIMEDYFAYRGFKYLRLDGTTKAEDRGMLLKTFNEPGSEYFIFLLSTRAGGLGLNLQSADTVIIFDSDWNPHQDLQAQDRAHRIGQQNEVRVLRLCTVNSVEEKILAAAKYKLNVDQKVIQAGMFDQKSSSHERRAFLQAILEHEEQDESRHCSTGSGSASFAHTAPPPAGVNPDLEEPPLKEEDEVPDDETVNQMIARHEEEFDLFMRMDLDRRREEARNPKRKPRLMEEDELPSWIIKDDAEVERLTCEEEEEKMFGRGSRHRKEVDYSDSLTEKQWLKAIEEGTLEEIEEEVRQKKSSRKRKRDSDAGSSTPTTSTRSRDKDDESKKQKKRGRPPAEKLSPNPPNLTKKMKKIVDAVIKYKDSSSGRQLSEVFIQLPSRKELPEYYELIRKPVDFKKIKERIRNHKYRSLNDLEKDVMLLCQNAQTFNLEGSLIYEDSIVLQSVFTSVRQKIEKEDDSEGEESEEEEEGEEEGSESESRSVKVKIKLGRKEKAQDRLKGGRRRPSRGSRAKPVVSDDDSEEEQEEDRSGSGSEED

`COc1ccc2c(c1)[C@]13CCCC[C@@H]1[C@H](C2)N(C)CC3` [DEXTROMETHORPHAN]: in data set [1], the half-life at 3 µM amounted to 54.5 min. For the same compound, the microsomal CLint at 3 µM in data set [2] turned out to be 25.4 µL/min/mg.
Take `Cc1noc(C)c1-c1cc(O)cc(C(O)C2CC2)c1` (stereo not given): the IC50 was 377 nM in [3] (read-out: IC50) and 380 nM in [3] (read-out: pIC50 (converted)).
The corresponding values for `Cc1noc(C)c1-c1cc(O)cc(CN2CCCCC2)c1` are 4280 nM and 4270 nM.
`Cc1noc(C)c1-c1cc(O)cc(Cc2ccccc2)c1`: the IC50 in data set [3] (read-out: IC50) and in data set [3] (read-out: pIC50 (converted)) was 1100 nM throughout.
In the case of `Cc1noc(C)c1-c1cc(O)cc(C(O)c2ccc(Cl)cc2)c1` (stereo not given), the IC50 in [3] (read-out: IC50) and in data set [3] (read-out: pIC50 (converted)) was 631 nM in each case.
Take `Cc1noc(C)c1-c1cc(O)cc(C(O)c2cccc(F)c2)c1` (stereo not given): the IC50 in [3] (read-out: IC50) is 793 nM; in data set [3] (read-out: pIC50 (converted)) it was 794 nM.
In the case of `Cc1noc(C)c1-c1cc(O)cc(C(O)c2ccccc2F)c1` (stereo not given), the IC50 in [3] (read-out: IC50) was 1420 nM; in data set [3] (read-out: pIC50 (converted)), 1410 nM.
With `Cc1noc(C)c1-c1cc(O)cc(C(O)C2CCCCC2)c1` (stereo not given), the IC50 in data set [3] (read-out: IC50) and in data set [3] (read-out: pIC50 (converted)) was 166 nM throughout.
In the case of `Cc1ccc(C(O)c2cc(O)cc(-c3c(C)noc3C)c2)cc1` (stereo not given), the IC50 is 296 nM in data set [3] (read-out: IC50) and 295 nM in [3] (read-out: pIC50 (converted)).
With `Cc1noc(C)c1-c1cc(O)cc(C(O)c2ccc(Cl)c(Cl)c2)c1` (stereo not given), the IC50 was 945 nM in [3] (read-out: IC50) and 955 nM in [3] (read-out: pIC50 (converted)).
For the compound `Cc1noc(C)c1-c1cc(O)cc(C(O)c2cccnc2)c1` (stereo not given), the IC50 in data set [3] (read-out: IC50) and in data set [3] (read-out: pIC50 (converted)) was 166 nM throughout. The half-life at 3 µM in [1] came to 388 min. Besides, in data set [2], the microsomal CLint at 3 µM was determined as 3.57 µL/min/mg. For the same compound, the figures for the GI50 in the data set with A498, in the data set on HT-29 and in the data set with MCF7 were 4880 nM, 4400 nM and 1400 nM, respectively. In addition, the Kd in data set [4] amounted to 247 nM. For the same compound, the Activity in data set [5] came out at 98%; in data set [6], 1.8%; in data set [7] it was 1.5%; in [8], 4.6%; in [9], 1.1%; in data set [10], 100%. In addition, the Activity in [11] turned out to be 11%; at Peregrin (Homo sapiens), 100%; in data set [12] it was 29%; in data set [13], 100%; in data set [14], 100%; in [15] it was 100%.
As for `Cc1noc(C)c1-c1cc(O)cc(C(O)c2ccc(F)cc2)c1` (stereo not given), the IC50 in [3] (read-out: IC50) was 842 nM; in data set [3] (read-out: pIC50 (converted)) it was 851 nM.
Take `Cc1noc(C)c1-c1cc(O)cc(CN2CCC(F)(F)CC2)c1`: the results for the IC50 in [3] (read-out: IC50) and in data set [3] (read-out: pIC50 (converted)) were 235 nM and 234 nM, respectively. Also, the half-life at 3 µM in data set [1] is 27 min. The microsomal CLint at 3 µM in [2] was found to be 51.4 µL/min/mg.
For `Cc1noc(C)c1-c1cc(O)cc(C(=O)N2CCOCC2)c1`, the IC50 in data set [3] (read-out: IC50) and in [3] (read-out: pIC50 (converted)) was 3800 nM throughout.
On to `Cc1noc(C)c1-c1cc(O)cc(CN2CCOCC2)c1`, for which the results for the IC50 in data set [3] (read-out: IC50) and in data set [3] (read-out: pIC50 (converted)) were 956 nM and 955 nM, respectively.
Consider `Cc1noc(C)c1-c1cc(O)cc(CN2CCN(C)CC2)c1`, for which the IC50 in data set [3] (read-out: IC50) and in data set [3] (read-out: pIC50 (converted)) was 1230 nM each time.
On to `Cc1noc(C)c1-c1cc(O)cc(C(O)c2ccc(Cl)cn2)c1` (stereo not given), for which the results for the IC50 in data set [3] (read-out: IC50) and in [3] (read-out: pIC50 (converted)) were 495 nM and 490 nM, respectively.
As to `Cc1noc(C)c1-c1cc(O)cc(C(=O)N2CCNCC2)c1`, the IC50 in data set [3] (read-out: IC50) was 722 nM; in data set [3] (read-out: pIC50 (converted)), 724 nM.
Regarding `Cc1noc(C)c1-c1cc(O)cc(CN2CCCC2)c1`, the IC50 was 3270 nM in data set [3] (read-out: IC50) and 3240 nM in [3] (read-out: pIC50 (converted)).
For the compound `Cc1noc(C)c1-c1cc(O)cc(CNCc2ccccc2)c1`, the IC50 is 2250 nM in data set [3] (read-out: IC50) and 2240 nM in data set [3] (read-out: pIC50 (converted)).
With `COc1cccc(C(O)c2cc(O)cc(-c3c(C)noc3C)c2)c1` (stereo not given), the IC50 in data set [3] (read-out: IC50) was 478 nM; in data set [3] (read-out: pIC50 (converted)) it was 479 nM.
The corresponding values for `COc1ccc(C(O)c2cc(O)cc(-c3c(C)noc3C)c2)cc1` (stereo not given) are 585 nM and 589 nM.
Regarding `COc1ccccc1C(O)c1cc(O)cc(-c2c(C)noc2C)c1` (stereo not given), the IC50 is 270 nM in [3] (read-out: IC50) and 269 nM in data set [3] (read-out: pIC50 (converted)).
On to `Cc1noc(C)c1-c1cc(O)cc(C(O)c2ccncc2)c1` (stereo not given), for which the results for the IC50 in [3] (read-out: IC50) and in [3] (read-out: pIC50 (converted)) were 303 nM and 302 nM, respectively.
As for `Cc1noc(C)c1-c1cc(O)cc(C(O)c2ccccn2)c1` (stereo not given), the IC50 in [3] (read-out: IC50) and in [3] (read-out: pIC50 (converted)) was 4680 nM each time.

The values above are taken from ChEMBL document CHEMBL4118192, “BET bromodomain ligands: Probing the WPF shelf to improve BRD4 bromodomain affinity and metabolic stability” (Bioorg Med Chem, 2018).
